High-throughput results deposited in PubChem BioAssay by several laboratories.
SENP1 inh: blocks the human SENP1 SUMO protease catalytic domain | recombinant SENP1 catalytic domain, CyPet-SUMO1-YPet FRET cleavage | inhibition, % at 10 µM | hit rate 0.21% among 360,000;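 active = inhibition at least 30% at 10 µM, raw YFP signal under a set limit, fluorescence ratio 0.5 to 1.5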;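 note: 0% = enzyme with DMSO and 100% = no enzyme wells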
Target sequence (Q9P0U3 419-644 limits assumed): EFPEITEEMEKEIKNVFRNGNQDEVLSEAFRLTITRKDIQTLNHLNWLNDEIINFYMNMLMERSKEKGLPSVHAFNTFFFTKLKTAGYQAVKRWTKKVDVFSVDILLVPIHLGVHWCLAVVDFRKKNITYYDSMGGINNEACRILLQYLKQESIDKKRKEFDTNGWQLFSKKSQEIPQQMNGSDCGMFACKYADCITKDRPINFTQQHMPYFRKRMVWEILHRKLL
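Compound: 10 µM single point, 0.5% DMSO; Test system: hSENP1 catalytic domain, recombinant; Timing: 50 min reaction at room temperature; Technique: FRET, CFP and YFP emission; Control set: no-enzyme wells low, DMSO-plus-enzyme wells high control.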
H9c2 protect: protects H9c2 cardiomyocytes from peroxide injury; H2O2 injury protection, ATPLite, 2 h; protection from H2O2 cell death, % at 20 µM; hit rate 0.63% among 360,000; AID 588492;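 active = compounds giving at least 50% protection of heart cells from peroxide-induced death in the single-dose screen, raw or plate-pattern-corrected value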;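 note: 0% = DMSO wells with peroxide and 100% = DMSO wells without peroxide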
Exocytosis inh: blocks lytic granule exocytosis | TALL-104 LAMP-1 surface exposure, flow cytometry; cells stimulated with thapsigargin and PMA | inhibition, % at 10 µM | hit rate 0.66% among 360,000 | AID 651702;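 active = inhibition above about 55%, limit read from the data; inconclusive = no clear call, values can overlap the other calls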
Myeloid diff 2: promotes myeloid progenitor differentiation; ER-HoxA9 myeloid progenitors, lysozyme-GFP differentiation, flow cytometry; calls only at 10 µM; hit rate 1% among 360,000; AID 624256;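 active = normalized GFP-positive differentiation at or above the plate's own cutoff, the solvent-only control mean plus 3 SD; inconclusive = no clear call, values can overlap the other calls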;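 note: cells exposed to compound for four days before flow analysis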
Pemphigus Ab inh: human desmoglein-3 autoantibody binding inhibition. P32926. DSG3-coupled beads, scFv-anti-DSG3-GFP binding, flow cytometry; hits give low values. binding (percent of control), % at 10 µM. hit rate 0.48% among 310,000;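 active = binding more than 3 SD below its plate's average and above zero; inconclusive = below that plate limit but binding exactly zero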;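 note: hits lower antibody fragment binding to DSG3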
HNF4A DNA FP: change in binding of human HNF4 alpha to DNA; HNF4a-FITC DNA binding, fluorescence polarization, 1 h; hit rate 0.3% among 360,000; P41235; activity change, % at 10 µM; in the data active = activity change above about 30%, passing the limit was not always enough
* hit, by the source's call; i = inactive; u = inconclusive; x = no result shown; + = active, no number. A selection: hits, their analogues and other compounds. The true share with any hit is near 3%.

SMILES	SENP1 inh	H9c2 protect	Exocytosis inh	Myeloid diff 2	Pemphigus Ab inh	HNF4A DNA FP
CCCc1c(NC(=O)Nc2ccc(F)cc2)cnn1-c1ccc(Cl)cc1	1.0	-9.2	-2.1	+	113.4	5.1
O=C(CN(Cc1ccccc1)C(=O)CCC(=O)Nc1nccs1)NCC1CCCO1 (centres undefined)	-1.0	4.4	12.5	i	0.3*	0.7
Nc1[nH]c2cc([N+](=O)[O-])ccc2c1-c1ccccn1	-0.3	-10.0	2.3	x	116.6	91.4*
CC(=O)c1cccc(NC(=O)c2cccc3c(-c4cccnc4)coc23)c1	2.3	33.9	-4.4	i	x	1.1
CCN=c1scc(-c2ccccc2)n1/N=C/c1ccccn1	-30.8	-11.6	6.1	+	84.9	0.5
O=C(/C=C/c1ccc(F)cc1)NC(=S)NNC(=O)c1cnccn1	1.4	52.4*	3.9	u	117.3	-0.3
CC(C)NC(=O)NC(=O)COC(=O)c1cc[n+]([O-])cc1	1.3	0.8	-3.5	i	104.6	2.4
O=C(NC(=S)Nc1cccc2c(O)cccc12)c1ccccc1[N+](=O)[O-]	-1.2	3.0	5.4	i	118.5	-1.1
O=C1c2ccccc2C(=O)N1C/C=C/c1ccccc1	1.8	-2.3	0.9	i	76.9	-1.0
O=c1c2cc(F)ccc2sn1-c1ccccc1	1.0	-36.4	-9.7	i	43.2*	3.0
COc1cc(-c2nnc(SCc3cc(=O)oc4cc(O)c(O)cc34)o2)cc(OC)c1OC	-34.7	81.2*	1.0	i	97.2	-49.2
COc1ccc(NS(=O)(=O)c2csc(C(=O)N3CCCC3)c2)c(OC)c1	-0.8	-0.4	-2.6	i	u	1.8
Cc1ccc(-c2nc3ccccc3s2)cc1NC(=S)NC(=O)c1ccccc1	0.7	3.1	-2.5	i	103.5	2.9
Clc1ccccc1C1Nc2cccc3cccc(c23)N1	6.2	2.1	7.8	i	119.3	-3.1
Cc1ccc(N/C(=N/S(=O)(=O)c2cccs2)c2ccccc2)c(C)c1	3.2	-1.4	-1.1	+	85.3	0.0
O=C(CCl)NN1C(=O)NC(c2ccccc2)(c2ccccc2)C1=O	-0.1	-5.7	-3.9	u	101.3	3.1
Cc1cccc(NC(=O)c2nc[nH]c2C(=O)NCCCCCCNC(=O)c2[nH]cnc2C(=O)Nc2cccc(C)c2)c1	0.8	95.4*	-3.7	i	99.2	4.0
Cc1ccc(CNC(=O)C2CCCN(S(=O)(=O)c3c(C)noc3/C=C/N(C)C)C2)cc1 (centres undefined)	2.8	0.2	-7.7	i	102.4	3.0
Cc1ccc(/C(O)=C/c2nc3cc(C)ccc3oc2=O)cc1	0.4	-1.3	-0.8	i	99.0	0.2
COc1ccc([C@@H]2[C@@H]3C(=O)N(C(C)(C)C)C(=O)[C@@H]3[C@]3(CC(C)C)C(=O)N(c4cccc(Br)c4)C(=O)N23)cc1	1.4	-5.7	7.3	i	100.3	-0.5
Fc1ccc2nc(N3CCCC3)sc2c1	-0.6	-10.4	-19.1	i	116.9	33.9*
Cc1cc(C)c2ccc(=O)n(CC(=O)N/N=C/c3ccccc3Cl)c2n1	-1.1	-0.8	-8.4	i	102.6	-1.1
Cn1c(N)c(C(=O)Nc2ccc(-c3ccccc3)cc2)sc1=S	1.3	-6.5	-2.1	i	109.7	4.7
COc1cc(/C=C2\SC(N)=NC2=O)cc(Br)c1O	-26.5	-0.3	-4.4	i	118.8	37.5*
Cc1ccc(CON=C2CCN(c3ncc(C(F)(F)F)cc3Cl)CC2)cc1	0.1	-13.6	2.5	+	96.6	4.4
SMILES	SENP1 inh	H9c2 protect	Exocytosis inh	Myeloid diff 2	Pemphigus Ab inh	HNF4A DNA FP
CC(=O)c1csc(COc2ccccc2)n1	0.2	2.2	-7.7	i	109.8	62.9*
Cc1c(Cl)cccc1NC(=S)Nc1ccc2[nH]c(=O)[nH]c2c1	-45.8	-2.6	2.2	i	96.2	38.9*
COc1ccccc1-n1c(SCC(=O)NC(C)(C)C)nc(O)cc1=O	1.0	-1.3	-3.9	i	99.8	0.9
O=C(CSc1nnc(-c2cccnc2)n1Cc1ccco1)c1ccccc1	-0.3	50.3*	-0.9	i	97.4	3.6
Cc1ccc2nc3c(cc2c1)c(NS(=O)(=O)c1ccccc1)nn3CC(C)C	-1.2	-8.4	2.9	i	82.5*	-0.5
Cn1c(N)c(C(=O)COc2ccc(C#N)cc2)c(=O)n(C)c1=O	-1.5	10.9	4.8	i	109.1	-1.0
Cc1cccc(N2CCN(C(=O)c3cc(C)oc3C)CC2C)c1 (centres undefined)	-0.2	23.8	12.2	i	97.1	-2.5
N#Cc1ccsc1NC(=O)CSc1ncn[nH]1	-6.7	6.0	1.1	i	100.0	-3.9
Cc1[nH]c2ccccc2c1/C=N/NC(=O)c1cc(-c2ccccc2)n[nH]1	1.5	55.4*	4.4	i	89.4	-0.7
COc1ccc(OC)c(/C=N/Nc2nncn2/N=C/c2cc(OC)ccc2OC)c1	-4.3	80.9*	20.1	i	82.6	-2.8
Cc1ccc(NC(=O)CN2C(=O)N/C(=C/c3ccc(C)o3)C2=O)cc1	-17.6	-8.3	18.7	i	108.9	5.8
CCc1ccccc1OCC(=O)Nc1nc(-c2cccnc2)cs1	-1.2	45.3	0.2	i	113.1	1.2
Cc1ccc(-c2nc3ccccc3s2)cc1NC(=O)c1cc(-n2cnnc2)ccc1Cl	-11.1	-6.7	-0.8	i	75.8*	-0.3
COc1ccc2cc(C#N)c(SCC(=O)N3CCCC3)nc2c1	-26.9	2.6	0.5	i	106.2	0.5
Nc1ccc(-c2cc3ccccc3oc2=O)cc1	-18.6	-5.0	-13.2	i	107.3	0.9
Cn1nc(-c2ccc(Cl)cc2)c2cc(C(=O)NCCCN3CCCC3)sc21	-2.2	3.8	24.7	+	86.6	-0.9
Cc1cc(-c2ccc(Br)s2)nc(-n2cccc2)n1	-46.2	-16.0	9.7	i	111.3	50.3*
Cc1ccc(S(=O)(=O)N2C[C@H]3C(=O)C[C@@H](c4ccccc4)N(S(=O)(=O)c4ccc(C)cc4)[C@H]3C[C@H]2c2cccc(Cl)c2)cc1	0.1	-4.1	-0.8	+	99.3	0.2
COc1ccc(CC(=O)Nc2cccc(-c3nnc(-c4ccccc4)o3)c2)cc1OC	-2.9	-2.6	68.6*	i	98.0	10.8
Cc1cc(=O)oc2cc(OCC(=O)Nc3ccc(N4CCC(C)CC4)cc3)ccc12	2.1	-0.6	10.6	i	80.6	2.2
